In series [1] the test system is Kidney. As to the kind of experiment: In vivo drug metabolism in Sprague-Dawley rat assessed as CDDO-Me formation in kidney at 30 mg/kg, ip measured at 10 mins by LC-MS/MS analysis. Type of series: ADME, organism-based. Put shortly: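 Rats given a single ip injection, 20 mg/kg (0.04 mmol) of CDDO-Me or 30 mg/kg (0.04 mmol) of the prodrug; heart, kidney and liver collected over time; parent compound and liberated CDDO-Me measured by LC-MS/MS.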

Series [2] deals with T1, Inhibitor of nuclear factor kappa-B kinase subunit beta (Homo sapiens) (UniProt O14920).
T1 sequence (whole entry): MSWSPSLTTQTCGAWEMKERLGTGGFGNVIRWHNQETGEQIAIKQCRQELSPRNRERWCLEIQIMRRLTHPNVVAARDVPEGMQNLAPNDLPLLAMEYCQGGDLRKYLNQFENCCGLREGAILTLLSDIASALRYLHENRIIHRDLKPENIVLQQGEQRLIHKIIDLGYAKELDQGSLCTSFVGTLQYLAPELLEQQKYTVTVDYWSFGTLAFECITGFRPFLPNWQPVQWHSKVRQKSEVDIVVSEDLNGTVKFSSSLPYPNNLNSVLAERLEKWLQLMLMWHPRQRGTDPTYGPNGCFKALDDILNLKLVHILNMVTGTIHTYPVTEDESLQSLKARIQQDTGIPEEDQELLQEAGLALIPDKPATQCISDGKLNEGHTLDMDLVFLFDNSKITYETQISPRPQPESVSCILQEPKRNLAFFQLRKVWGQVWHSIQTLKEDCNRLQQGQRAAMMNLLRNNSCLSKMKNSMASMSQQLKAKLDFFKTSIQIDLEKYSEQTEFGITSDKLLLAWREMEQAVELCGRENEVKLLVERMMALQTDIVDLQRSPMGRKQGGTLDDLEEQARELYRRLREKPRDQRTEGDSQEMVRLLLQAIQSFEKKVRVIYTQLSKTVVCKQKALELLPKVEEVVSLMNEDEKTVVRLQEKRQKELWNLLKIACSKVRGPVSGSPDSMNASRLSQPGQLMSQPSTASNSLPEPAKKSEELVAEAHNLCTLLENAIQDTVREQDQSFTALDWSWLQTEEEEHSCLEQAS
The series is described as follows: Inhibition of IKKbeta (unknown origin) transfected in HEK293 cells assessed as reduction in TNFalpha-induced upregulation of MCP1 mRNA expression at 200 to 1000 nM administered 6 hrs after TNFalpha stimulation measured for 24 hrs by quantitative RT-PCR analysis. In kind it is cell-based. Put shortly: (§1)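 HEK293 cells pretreated with TNF-α (10 ng/mL) for 6 h, then given compound at 200 or 1000 nM for 24 h, in triplicate; iNOS, COX2 and MCP-1 mRNA relative to GAPDH by quantitative RT-PCR, 2−ΔΔCt method; mean ± SD from three experiments.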

Series [3] deals with HEK293. The series is described as follows: Cytotoxicity against HEK293 cells assessed as reduction in cell viability after 24 hrs by MTT assay. Type of series: cell-based. Particulars: Homo sapiens, HEK293, 24 h. Put shortly:
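HEK293 or H9C2 cells grown in high-glucose DMEM with 10% FBS, exposed to compound for 24 h; viability by MTT, IC50 calculated.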

Series [4] can be described thus: AUC (0 to infinity) in Sprague-Dawley rat at 10 mg/kg, iv measured up to 24 hrs by LC-MS/MS analysis. Type of series: ADME, organism-based. Set-up: dose 10 mg/kg, route intravenous, time infinity. Particulars: in vivo. The essentials: (§2)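 Rats dosed intravenously at 10 mg/kg; blood drawn from suborbital vein at 0, 2, 5, 15, 30, 60 min and 1.5, 2, 4, 6, 8, 12, 24 h; plasma levels by LC-MS/MS; parameters from concentration–time profiles, mean ± SD, n = 3.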

Series [5] in a line: Cmax in Sprague-Dawley rat at 10 mg/kg, iv measured up to 24 hrs by LC-MS/MS analysis. In kind it is ADME, organism-based. Set-up: dose 10 mg/kg, route intravenous. Particulars: in vivo. The essentials: as §2
Series [6] deals with Mus musculus. As to the kind of experiment: Antidiabetic nephropathic activity in db/db mouse assessed as increase in urinary creatinine at 1 to 2 mg/kg, ip administered thrice per week for 12 consecutive weeks measured at 24 hrs post 11 week administration. In kind it is functional, organism-based. Put shortly:
(§3)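 Male db/db mice, 8 weeks old, randomized; ip vehicle (5% Tween-80 in 0.9% saline) or drug three times weekly for 12 weeks, n = 6 per group. After 11 weeks, 24 h urine collected for volume, albumin and creatinine, with UACR calculated; blood then sampled for plasma BUN and uric acid. Mean ± SD, one-way ANOVA with Tukey test.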

The test system of series [7] is Mus musculus. As to the kind of experiment: Antidiabetic nephropathic activity in db/db mouse assessed as reduction in urine albumin to creatinine ratio at 1 to 2 mg/kg, ip administered thrice per week for 12 consecutive weeks measured at 24 hrs post 11 week administration. Type of series: functional, organism-based. The essentials: as §3
Series [8] has as its target T1, Inhibitor of nuclear factor kappa-B kinase subunit beta (Homo sapiens). The series is described as follows: Inhibition of IKKbeta (unknown origin) transfected in HEK293 cells assessed as TNFalpha-induced NFkappaB activation at 200 to 1000 nM administered 6 hrs after TNFalpha stimulation measured for 24 hrs by NFkappaB-driven luciferase reporter gene assay. In kind it is cell-based. The essentials: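 HEK293 cells transfected with an NF-κB-driven luciferase reporter, stimulated with TNF-α and treated in triplicate; luciferase read with a dual-luciferase system.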

Series [9] in a line: Solubility of compound in saline at 100 uM at pH 7.4 by HPLC analysis. In kind it is physicochemical. Put shortly: (§4)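 Solubility was determined by an established HPLC method, in saline alone or in saline containing 1% 1,3-propylene glycol and 1% Tween 80.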
In series [10] the target is T1, Inhibitor of nuclear factor kappa-B kinase subunit beta (Homo sapiens). The series is described as follows: Inhibition of IKKbeta (unknown origin) transfected in HEK293 cells assessed as reduction in TNFalpha-induced upregulation of iNOS protein expression at 200 to 1000 nM administered 6 hrs after TNFalpha stimulation measured for 24 hrs by Western blot method. Type of series: cell-based. The essentials:
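HEK293 cells pretreated with TNF-α (10 ng/mL) for 6 h, then given compound at 200 or 1000 nM for 24 h, in triplicate; nuclear and cytosolic p65, iNOS and COX2 protein by western blot; mean ± SD from three experiments.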

Series [11] concerns Mus musculus. The series is described as follows: Anti-diabetic nephropathic activity in db/db mouse assessed as reduction in plasma uric acid levels at 1 to 2 mg/kg, ip administered thrice per week for 12 consecutive weeks measured at 11 weeks post dose. Type of series: functional, organism-based. The essentials:
as §3

The target of series [12] is T1, Inhibitor of nuclear factor kappa-B kinase subunit beta (Homo sapiens). As to the kind of experiment: Inhibition of IKKbeta (unknown origin) transfected in HEK293 cells assessed as reduction in TNFalpha-induced upregulation of iNOS mRNA expression at 200 to 1000 nM administered 6 hrs after TNFalpha stimulation measured for 24 hrs by quantitative RT-PCR analysis. Type of series: cell-based. Put shortly:
as §1

A short description of series [13]: Solubility of compound in saline containing 1% 1,3-propylene glycol/ 1% Tween 80 at 100 uM at pH 7.4 by HPLC analysis. In kind it is physicochemical. The essentials:
as §4

Series [14] has as its system Mus musculus. As to the kind of experiment: Anti-diabetic nephropathic activity in db/db mouse assessed as reduction in plasma creatinine levels at 0.65 mg/kg, ip administered trice per week for 12 consecutive weeks measured at 11 weeks post dose. In kind it is functional, organism-based.
Series [15] can be described thus: Drug level in Wistar rat liver homogenates treated with 1-Hydroxyl-2-cyano-3-(4-(methyl-L-glutaminate-N5-yl)-benzyloxy)-12-oxo-oleana-2(3),9(11)-dien-28-oic Acid Methyl Ester assessed as GGT-mediated metabolite formation at 100 uM after 8 hrs by HPLC analysis. In kind it is ADME, tissue-based. Particulars: tissue homogenate. Put shortly: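 Plasma, and kidney and liver homogenates in PBS, from three Wistar rats; substrate added at 100 μM at 37 °C; metabolite measured by HPLC every 60 min for 8 h; mean ± SD of three experiments.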

Consider two compounds from ChEMBL document CHEMBL4017544 (J Med Chem, 2017).

In brackets after ≈: the same amount, converted by molar mass. Activity calls are given as the source filed them. The calls are words filed in the database; no cut-off is given here.

Consider `COC(=O)[C@@H](N)CCC(=O)Nc1ccc(COC2=C(C#N)[C@H](O)[C@]3(C)C4=CC(=O)[C@@H]5[C@@H]6CC(C)(C)CC[C@]6(C(=O)OC)CC[C@@]5(C)[C@]4(C)CC[C@H]3C2(C)C)cc1`, for which the Drug metabolism in [1] stood at 0.04 µg/g. In addition, the inhibition entry in series [2], in series [8], in series [10] and in series [12] was “Active” in each case. Besides, in series [3], the IC50 was 56.5 µM. The compound further came in with an AUC(0-inf) in series [4] of 531 ng·h/mL. The compound further showed a Cmax in series [5] of 3020 ng/mL. The result in series [6], in series [7] and in [11] was Active. In addition, the solubility at 100 µM came to 8.9 µg/mL (≈ 0.0115 mM) in series [9] (saline, pH 7.4) and 12200 µg/mL (≈ 15.8 mM) in series [13] (saline containing 1% 1,3-propylene glycol/1% Tween 80, pH 7.4).
With `COC(=O)[C@]12CCC(C)(C)C[C@H]1[C@H]1C(=O)C=C3[C@@]4(C)C=C(C#N)C(=O)C(C)(C)[C@@H]4CC[C@@]3(C)[C@]1(C)CC2` [BARDOXOLONE METHYL], in [14], the result was Active. The inhibition entry in series [2], in [8], in [10] and in series [12] was “Active” each time. Further, the IC50 in series [3] stood at 2.2 µM. Also, the area under the curve AUC(0-inf) in [4] was found to be 2180 ng·h/mL. In [5], this compound gave a Cmax of 5020 ng/mL. Also, the Drug metabolism result in [15] is listed as “Metabolite_Detected”. The solubility entry in series [9] (buffer, pH 7.4, 100 µM) is recorded as “Insoluble”; in series [13] (buffer, pH 7.4, 100 µM), “Insoluble”.
